This is an account of results in ChEMBL document CHEMBL1130096, “2-Cyclopropylindoloquinones and their analogues as bioreductively activated antitumor agents: structure-activity in vitro and efficacy in vivo” (J Med Chem, 1997).

A short description of data set [1]: Hypoxic cytotoxic ratios of the concentration required to kill 50% of the aerobic cells and concentration required to kill hypoxic cells. In kind it is cell-based, Cricetulus griseus. As to conditions: chinese hamster, V79 cells; read-out: HCR.
In data set [2] the test system is V79. Put plainly: In vitro concentration required to kill 50% of the aerobic cells. In kind it is functional, Cricetulus griseus.
Data set [3] relates to V79. Put plainly: In vitro concentration required to kill hypoxic cells V79-379A cells. In kind it is functional, Cricetulus griseus.
Data set [4] in a line: hypoxic cytotoxic ratios (HCR) of the concentration required to kill 50% of the aerobic cells and concentration required to kill hypoxic cells. As to conditions: read-out: HCR.
Data set [5] deals with V79. Put plainly: In vitro concentration required to kill 50% of the aerobic cells under the conditions of the assay. In kind it is functional, Cricetulus griseus.
The test system of data set [6] is V79. Put plainly: In vitro concentration required to kill hypoxic cells V79-379A cells was determined for all the compounds using the MTT(3-(4,5-dimethylthiazol-2-y1)-2,5-diphenyl-2H-tetrazolium bromide) assay. Format: functional, Cricetulus griseus.
Data set [7] concerns Mus musculus. Put plainly: compound was evaluated in vivo in mice bearing [KHT] murine sarcoma tumor cells at 100 mg kg-1 drug dose. MTD is the […]. Format: functional.
Data set [8] deals with Mus musculus. Put plainly: compound was evaluated in vivo in mice bearing [RIF-1] murine sarcoma tumor cells at 100 mgkg-1 drug dose. MTD is the […]. In kind it is functional.
In data set [9] the test system is Mus musculus. The data set can be described thus: compound was evaluated in vivo mice bearing [RIF-1] murine sarcoma tumor cells at 100 mgkg-1 drug dose. MTD is the […]. In kind it is functional.
For data set [10], the system named is Mus musculus. The data set can be described thus: compound was were evaluated in vivo in mice bearing [KHT] murine sarcoma tumor cells at 100 mg kg-1 drug dose. MTD is the […]. Format: functional.
Data set [11] deals with Mus musculus. Put plainly: compound was evaluated in vivo in mice bearing [KHT] tumor cells at 20 mg kg-1 drug dose. MTD is the […]. In kind it is functional.
Data set [12] concerns Mus musculus. Put plainly: compound was evaluated in vivo in mice bearing [KHT] tumor cells at 50 mg kg-1 drug dose. MTD is the […]. Format: functional.
Data set [13] concerns Mus musculus. Put plainly: compound was evaluated in vivo in mice bearing [KHT] tumor cells at 90 mg kg-1 drug dose. MTD is the […]. In kind it is functional.
Data set [14] has as its system Mus musculus. The data set can be described thus: compound was evaluated in vivo in mice bearing [RIF-1] tumor cells 90 mg kg-1 drug dose. MTD is the […]. In kind it is functional.
Data set [15] concerns Mus musculus. The data set can be described thus: compound was evaluated in vivo in mice bearing [RIF-1] tumor cells at 20 mg kg-1 drug dose. MTD is the […]. Format: functional.
For data set [16], the system named is Mus musculus. Put plainly: compound was evaluated in vivo in mice bearing [RIF-1] tumor cells at 50 mg kg-1 drug dose. MTD is the […]. In kind it is functional.
Data set [17] has as its system Mus musculus. Put plainly: compound was evaluated in vivo in mice bearing [KHT] tumor cells for the relative surviving fraction of cells at 20 mg kg-1 drug dose. Format: functional. The essentials:
(§1)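 Mice bearing RIF-1 or KHT murine sarcomas. Maximum tolerated dose (MTD) established for each drug. Drug given alone at MTD, or at 20 or 50 mg kg-1 combined with a single X-ray dose: 15 Gy for RIF-1, 10 Gy for KHT. Radiation dose chosen to kill most oxic tumor cells. Read-out was tumor cell surviving fraction relative to untreated control, reported as mean.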

For data set [18], the system named is Mus musculus. The data set can be described thus: compound was evaluated in vivo in mice bearing [KHT] tumor cells for the relative surviving fraction of cells at 50 mg kg-1 drug dose. In kind it is functional. The essentials:
as §1

Data set [19] concerns Mus musculus. The data set can be described thus: compound was evaluated in vivo in mice bearing [KHT] tumor cells for the relative surviving fraction of cells at 90 mg kg-1 drug dose. In kind it is functional. The essentials: as §1
In data set [20] the test system is Mus musculus. Put plainly: compound was evaluated in vivo in mice bearing [RIF-1] tumor cells for the relative surviving fraction of cells at 50 mg kg-1 drug dose. Format: functional. The gist of the method:
as §1

The subject of data set [21] is Mus musculus. Put plainly: compound was evaluated in vivo in mice bearing [RIF-1] tumor cells for the relative surviving fraction of cells at 90 mg kg-1 drug dose. Format: functional. The essentials:
as §1

Data set [22] concerns Mus musculus. Put plainly: compound was evaluated in vivo in mice bearing [RIF-1] tumor cells for the relative surviving fraction of cells at 20 mg kg-1 drug dose. Format: functional. The essentials: as §1

In the case of `Cc1c(CO)c2c(n1C)C(=O)C=C(NCC(C)(C)O)C2=O`, in data set [1], the selectivity ratio stood at 2.5. For the same compound, the results for the C50 in [2] and in [3] were 1260 µM and 500 µM, respectively.

On to `CC(C)c1c(COC(N)=O)c2c(n1C)C(=O)C=C(N1CC1C)C2=O` (stereo not drawn), for which, in data set [1], the selectivity ratio was 23.7. Besides, the C50 in [2] came to 20.6 µM; in [3], 0.87 µM.

On to `Cn1c2c(c(CO)c1C1CCCCC1)C(=O)C(N1CC1)=CC2=O`, for which the selectivity ratio in data set [1] was 37. Also, the C50 in [2] came out at 34.5 µM; in data set [3] it was 0.93 µM.

Turning to `Cc1c2c(n(C)c1C(C)C)C(=O)C=C(N1CC1)C2=O`, the selectivity ratio in data set [4] worked out at 1.77. Further, the C50 was determined as 0.333 µM in data set [5] and 0.188 µM in data set [6].

`COC1=CC(=O)c2c(c(CO)cn2C)C1=O`: the selectivity ratio in data set [1] amounted to 0.92. Moreover, the C50 in data set [2] came to 220 µM; in [3], 240 µM.

On to `Cn1cc(COC(N)=O)c2c1C(=O)C=C(N1CC1)C2=O`, for which the selectivity ratio in [1] amounted to 1.46. The C50 in data set [2] turned out to be 0.00019 µM; in data set [3] it was 0.00013 µM.

For `COC1=CC(=O)c2c(c(CO)c(C3CCCCC3)n2C)C1=O`, the selectivity ratio in [1] worked out at 6. The C50 in [2] was 122.4 µM; in data set [3], 20.5 µM.

Take `Cn1c(/C=C/CO)c(CO)c2c1C(=O)C=C(N1CC1)C2=O` [APAZIQUONE]: in data set [1], the selectivity ratio was 50.3. The C50 worked out at 0.19 µM in data set [2] and 0.0038 µM in data set [3].

Turning to `NC(=O)OCc1c2c(n3c1C1CC1C3)C(=O)C=C(N1CC1)C2=O` (stereo not drawn), the C50 in data set [2] and in data set [3] was 0.003 µM in each case.

On to `Cc1c(CO)c2c(n1C)C(=O)C=C(N1CC1)C2=O`, for which, in data set [1], the selectivity ratio was found to be 12.8. The C50 in data set [2] came to 0.149 µM; in [3], 0.0116 µM.

On to `CC1CN1C1=CC(=O)c2c(c(COC(N)=O)c(C3CC3)n2C)C1=O` (stereo not drawn), for which, in data set [1], the selectivity ratio was found to be 27.2. For the same compound, the C50 in data set [2] was found to be 12.5 µM; in [3] it was 0.459 µM.

Take `COC1=CC(=O)c2c(c(COC(N)=O)c(C3CC3)n2C)C1=O`: the selectivity ratio in data set [1] is 65.9. Moreover, the C50 in [2] was 29 µM; in [3], 0.44 µM.

In the case of `Cn1c2c(c(COC(N)=O)c1C1CC1)C(=O)C(N1CC1)=CC2=O`, in data set [1], the selectivity ratio came to 45. The C50 in [2] was found to be 3.33 µM; in data set [3] it was 0.074 µM.

Consider `COC1=CC(=O)c2c(c(CO)c(C(C)C)n2C)C1=O`, for which the selectivity ratio in data set [1] turned out to be 4. The C50 in [2] was 800 µM; in [3], 200 µM.

Turning to `COC1=CC(=O)c2c(c(CO)c3n2CC2CC32)C1=O` (stereo not drawn), the selectivity ratio in data set [1] was 1.8. Also, the C50 in data set [2] was found to be 108.4 µM; in [3], 60.6 µM.

Consider `Cn1cc(CO)c2c1C(=O)C=C(N1CC1)C2=O`, for which, in data set [1], the selectivity ratio stood at 15.4. In addition, the C50 is 0.153 µM in [2] and 0.0086 µM in data set [3].

As to `COC1=CC(=O)c2c(c(COC(N)=O)c(C(C)C)n2C)C1=O`, in [1], the selectivity ratio was found to be 179. Moreover, the C50 in data set [2] worked out at 20.9 µM; in [3], 0.117 µM.

For the compound `CC(C)c1c(COC(N)=O)c2c(n1C)C(=O)C=C(N1CC1)C2=O`, the selectivity ratio in data set [1] came to 8.7. Further, the C50 was 47.5 µM in data set [2] and 5.46 µM in data set [3].

Take `COC1=CC(=O)c2c(c(CO)c(C)n2C)C1=O`: the selectivity ratio in data set [1] came to 3.78. Also, the C50 in data set [2] was 1077 µM; in data set [3], 284.8 µM.

Consider `COC(=O)c1c2c(n(C)c1C1CC1)C(=O)C=C(OC)C2=O`, for which the selectivity ratio in data set [1] was found to be 1.7. Also, the C50 in [2] was determined as 103.5 µM; in data set [3] it was 59.8 µM.

As for `COC1=CC(=O)c2c(c(CO)c(C3CC3)n2C)C1=O`, the selectivity ratio in data set [1] came out at 0.65. Besides, the values for the C50 in data set [2] and in data set [3] were 540 µM and 820 µM, respectively.

As to `Cn1c2c(c(CO)c1C1CC1)C(=O)C(N1CC1)=CC2=O`, the MTD in data set [7], in [8], in data set [9] and in [10] was 100 mg/kg in each case. Also, the selectivity ratio in [1] came out at 104. Besides, the C50 in data set [2] turned out to be 0.603 µM; in data set [3], 0.0058 µM.

Turning to `CO[C@@]12[C@H](COC(N)=O)C3=C(C(=O)C(C)=C(N)C3=O)N1C[C@@H]1N[C@@H]12` [MITOMYCIN], the C50 in [2] came out at 0.8 µM; in data set [3], 0.4 µM.

`COC(=O)c1c2c(n(C)c1C1CC1)C(=O)C=C(N1CC1)C2=O`: the selectivity ratio in data set [1] was 1.8. In addition, the C50 in [2] was found to be 1.72 µM; in data set [3] it was 0.93 µM.

In the case of `COC1=CC(=O)c2c(c(COC(N)=O)cn2C)C1=O`, the selectivity ratio in [1] came out at 83.8. Moreover, the C50 in data set [2] came to 3.1 µM; in data set [3], 0.037 µM.

As for `CC1CN1C1=CC(=O)c2c(c(CO)c(C3CC3)n2C)C1=O` (stereo not drawn), the selectivity ratio in data set [1] is 23.4. Besides, the C50 in data set [2] came to 130 µM; in [3], 5.6 µM.

With `CC(C)c1c(CO)c2c(n1C)C(=O)C=C(N1CC1C)C2=O` (stereo not drawn), the selectivity ratio in [1] came to 9.2. Also, the C50 in data set [2] turned out to be 127.8 µM; in data set [3] it was 13.9 µM.

For `O=C1C(N2CC2)=CC(=O)c2c1c(CO)c1n2CC2CC12` (stereo not drawn), in data set [1], the selectivity ratio came to 13.2. The C50 in data set [2] was found to be 0.965 µM; in data set [3] it was 0.073 µM.

Regarding `Cc1c(CO)c2c(n1C)C(=O)C=C(N1C(C)C1C)C2=O` (stereo not drawn), in data set [1], the selectivity ratio was found to be 14.2. For the same compound, the values for the C50 in data set [2] and in [3] were 202 µM and 14.2 µM, respectively.

On to `Cc1c(CO)c2c(n1C)C(=O)C=C(N1CC1C)C2=O` (stereo not drawn), for which the MTD in data set [11], in [12], in data set [13], in [14], in data set [15] and in data set [16] was 90 mg/kg each time. In addition, the “Mean relative surviving fraction” value in data set [17] is 0.008; in data set [18], 0.005; in data set [19], 0.15; in data set [20], under 0.0001; in data set [21] it was 0.02; in data set [22], under 0.0001. For the same compound, the selectivity ratio in data set [1] amounted to 188. For the same compound, the C50 was 94 µM in [2] and 0.5 µM in data set [3].

As to `COC1=CC(=O)c2c(c(C)c(C(C)C)n2C)C1=O`, the selectivity ratio in data set [1] was 1.88. Also, the C50 in data set [2] is 1.236 µM; in [3], 0.657 µM.

For the compound `CC(C)c1c(CO)c2c(n1C)C(=O)C=C(N1CC1)C2=O`, in data set [1], the selectivity ratio stood at 32.5. Further, the figures for the C50 in data set [2] and in data set [3] were 25.7 µM and 0.79 µM, respectively.

As to `COC(=O)c1c2c(n(C)c1C(C)C)C(=O)C=C(OC)C2=O`, the selectivity ratio in data set [1] was found to be 1. In addition, the C50 in data set [2] and in data set [3] was 150 µM throughout.
